Source: PubChem BioAssay (several laboratories)
Hep lipid drop: modulators of hepatic lipid droplet formation. AML12 mouse hepatocytes, oleate lipid droplets, BODIPY imaging. inhibition, % at 6.5 µM. 0.4% of 240,000 active. AID 1656;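 active means lipid droplet intensity inhibited by at least 50%, with more than 500 cells counted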
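Test system: AML12 hepatocytes (mouse); reagent: oleate loading, 100 µM; dosing: one dose, 6.5 µM compound; incubation: overnight exposure; signal: fluorescence imaging, 20x objective, two fields per well; read-out basis: % inhibition of corrected integrated BODIPY droplet signal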
CHOP UPR activ: apoptotic UPR (CHOP) activation. CHO-CHOP luciferase reporter, luminescence; percent of tunicamycin response over DMSO baseline. 0.34% of 330,000 active. activation, % at 10 µM;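 active means at 10 µM dose, activation of 40% or more, normalized to positive control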;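 further: 100% = tunicamycin at 10 µg/mL and 0% = DMSO alone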
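measured by = luciferase luminescence | assay system = CHO-CHOP cells, stable luciferase reporter of PERK-eIF2a-CHOP signalling | amount = 500 reporter cells seeded per well | timing = 6 h compound exposure at 37 °C after overnight seeding | controls = positive tunicamycin 10 µg/mL, negative DMSO alone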
TMEM16A act: activators or potentiators of mouse TMEM16A chloride channel. 0.3% of 340,000 active. HEK293 TMEM16A/YFP-H148Q/I152L, iodide quench fluorescence; active compounds read low. AID 623877. Q8BHY3. B-score at 10 µM;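 active means fluorescence-ratio B-score plate-corrected deviation score at least 3 library SD below zero, with starting fluorescence score within 5 deviations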;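 further: channel opened by trigger with iodide after compound preincubation; score built on the fluorescence ratio of max minus min over baseline; more negative score means more quench and so TMEM16A activation or potentiation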
Target sequence (Q8BHY3 whole entry, looked up): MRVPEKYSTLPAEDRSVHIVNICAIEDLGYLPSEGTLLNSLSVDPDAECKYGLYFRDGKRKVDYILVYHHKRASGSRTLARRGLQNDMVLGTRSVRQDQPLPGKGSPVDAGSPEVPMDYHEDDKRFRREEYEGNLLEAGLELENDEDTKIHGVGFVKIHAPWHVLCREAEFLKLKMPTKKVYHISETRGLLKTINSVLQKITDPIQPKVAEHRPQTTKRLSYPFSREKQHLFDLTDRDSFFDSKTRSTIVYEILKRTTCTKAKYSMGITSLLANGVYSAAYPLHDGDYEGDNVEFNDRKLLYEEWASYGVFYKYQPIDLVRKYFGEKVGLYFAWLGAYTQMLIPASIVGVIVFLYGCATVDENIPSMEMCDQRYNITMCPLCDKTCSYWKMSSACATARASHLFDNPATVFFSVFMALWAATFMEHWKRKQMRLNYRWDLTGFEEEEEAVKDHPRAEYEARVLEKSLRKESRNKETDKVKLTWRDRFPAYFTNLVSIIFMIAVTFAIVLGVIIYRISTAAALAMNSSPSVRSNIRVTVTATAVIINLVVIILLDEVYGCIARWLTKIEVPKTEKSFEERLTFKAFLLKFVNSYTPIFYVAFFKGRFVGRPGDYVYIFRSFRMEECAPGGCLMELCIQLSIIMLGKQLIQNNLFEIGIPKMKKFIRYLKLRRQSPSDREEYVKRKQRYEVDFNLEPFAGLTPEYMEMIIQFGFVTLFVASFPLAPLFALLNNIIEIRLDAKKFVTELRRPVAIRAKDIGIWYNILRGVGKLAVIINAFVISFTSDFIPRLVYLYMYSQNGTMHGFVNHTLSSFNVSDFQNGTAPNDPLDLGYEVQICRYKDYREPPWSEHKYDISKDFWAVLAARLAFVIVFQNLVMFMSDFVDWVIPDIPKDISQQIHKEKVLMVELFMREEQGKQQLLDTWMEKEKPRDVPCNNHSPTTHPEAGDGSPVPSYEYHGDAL
CHOP inhibitor: CHOP inhibition in unfolded protein response. CHO-K1 CHOP-promoter luciferase, tunicamycin-induced, 15-18 h. inhibition, % at 10 µM. 3.8% of 220,000 active. AID 2732;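 active means compounds that reduced the stress-induced luciferase reporter signal by more than about 70% of percent inhibition, limit read from the data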;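 further: 0% = tunicamycin plus vehicle and 100% = wells without tunicamycin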
TMEM16A inh: blocks the mouse calcium-activated chloride channel TMEM16A. HEK293 TMEM16A/YFP iodide influx fluorescence, ionomycin. normalized B-score (activity score, 25-100; higher = stronger inhibition) at 10 µM. Q8BHY3. 1.2% of 310,000 active;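 active means ratio plate-corrected score three or more library SD toward inhibition, starting fluorescence score within five deviations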;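 further: score derived from kinetic fluorescence span divided by baseline fluorescence per well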
XBP1 UPR activ: activators of adaptive arm of unfolded protein response (XBP1); CHO-XBP1 luciferase reporter, IRE1-XBP1 UPR activation, luminescence; percent of tunicamycin response, DMSO as zero; activation, % at 20 µM; 0.33% of 330,000 active;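 active means versus positive control, 20 µM dose yields 30% or more activation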;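 further: 100% = tunicamycin at 10 µg/mL and 0% = DMSO only wells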
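Material – CHO cell line with stable XBP1 luciferase reporter · Buffer or medium – F12 plus 10% FBS · Compound – single point, 20 µM final compound, 1% DMSO · Schedule – 16-18 h cell attachment at 37 °C, then 6 h compound exposure · Signal – Steady-Glo luminescence read · Benchmarks – high control tunicamycin 10 µg/mL final, low control DMSO vehicle only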
* = called active by the depositor; i = inactive; . = no result shown. Rows were chosen to be rich in hits. Some 4.2% of all compounds tested hit in one or more screens of this group.

SMILES | Hep lipid drop | CHOP UPR activ | TMEM16A act | CHOP inhibitor | TMEM16A inh | XBP1 UPR activ
CCC(C)(C(=O)NC1CCCCC1)N(C(=O)Cc1cccs1)c1ccccc1 (centres undefined) | -19.1 | 0.9 | i | 37.9 | i | -0.8
CCOC(=O)c1c(NC(=O)CN2CCCc3ccccc32)sc(C(C)=O)c1C | 6.0 | 1.6 | i | 93.0* | i | -0.7
CC(C)CC(NC(N)=O)C(=O)NCCc1ccc(Cl)cc1Cl (centres undefined) | -8.4 | 1.1 | i | 17.1 | i | -4.2
CNS(=O)(=O)c1cc(S(=O)(=O)NC)c2cccc3c2c1NC3=O | -0.8 | -1.1 | i | . | i | -0.2
O=S(=O)(c1ccc2c(c1)C(=NO)c1cc(S(=O)(=O)N3CCCCC3)ccc1-2)N1CCCCC1 | . | 148.6* | i | . | i | 133.6*
Fc1ccccc1Nc1nc2c(s1)CCc1ccccc1-2 | -9.0 | . | . | 70.8* | . | .
CN(Cc1nccn1C)C(=O)CC1C(=O)NCCN1Cc1ccc(F)cc1Cl (centres undefined) | 4.3 | 1.2 | i | . | i | -5.7
O=C(Cn1c(=O)oc2ccccc21)Nc1ccc(S(=O)(=O)N2CCCCC2)cc1 | -12.2 | -0.8 | -6.45* | 46.1 | i | 8.1
NC(=O)COC(=O)CCCSc1nc2ccccc2s1 | -2.9 | -0.2 | i | 9.2 | i | -1.4
CC(C)CSC1=NSC2=NC(=O)/C(=C\c3ccccc3)C(=N)N12 | 6.8 | 3.3 | i | -0.6 | 25* | 2.9
Cc1ccc(C(=O)c2c3ccc([N+](=O)[O-])cc3[n+]([O-])n2CCCN)cc1 | . | -0.9 | i | . | i | -2.0
CCCCCOc1ccc(Br)cc1CSC(=N)N | -8.6 | . | -7.73* | 83.9* | . | .
CC1(C)Cc2c(C#N)c(N3CCN(C(=O)c4ccco4)CC3)nc(-c3ccco3)c2CS1 | -2.8 | 2.4 | i | -19.9 | i | -0.5
CCCSc1ccc([C@H]2N[C@@](CC(C)C)(C(=O)OC)[C@H]3C(=O)N(C)C(=O)[C@@H]23)cc1 | . | -0.2 | i | . | i | -0.4
CCN(CC)c1nc(-c2cccc(OC)c2O)nc2ccccc12 | . | 1.1 | i | 88.1* | i | 0.6
CCOC(=O)CNc1nc(Cl)nc(Nc2ccc(C)cc2)n1 | 17.0 | 0.9 | i | 70.0* | i | -0.5
Oc1ccc2ccccc2c1CNc1cnc2ccccc2c1 | 4.6 | 2.9 | i | 87.0* | i | 1.6
O=C(CCNC(=O)c1ccco1)Nc1ccc(Cl)cc1F | 3.8 | 2.1 | i | . | i | 1.7
COc1ccccc1-c1cc(C(=O)N/N=C/c2sccc2C)c2ccccc2n1 | . | -2.2 | i | 8.5 | i | -4.9
Cn1c(C23CC4CC(CC(C4)C2)C3)n[nH]c1=S | -3.1 | 1.8 | i | 9.4 | i | -1.9
O=C(CN1CCC(NC(=O)c2ccco2)CC1)Nc1ccccc1[N+](=O)[O-] | -2.5 | -0.2 | . | 17.3 | i | -4.0
CC[C@H](C)/C=C(C)/C=C/C(=O)Cc1cc(O)c(C)c(O)c1C=O | -1.4 | 1.3 | -12.8* | -20.6 | i | -0.6
OC1COC(c2ccccc2)OC1C(O)C1OC(c2ccccc2)OCC1O (centres undefined) | . | . | i | . | . | .
O=C(Nc1ccc(Cl)cc1)NC1CCCC1Cc1ccco1 (centres undefined) | -2.3 | 2.0 | i | -7.1 | i | -1.3
CC(=O)C1(O)C(C)CC2C3CC(F)C4(O)CC(O)CCC4(C)C3CCC21C (centres undefined) | . | . | i | . | . | .
SMILES | Hep lipid drop | CHOP UPR activ | TMEM16A act | CHOP inhibitor | TMEM16A inh | XBP1 UPR activ
CO/N=C/c1ccc(N2CCN(C(=O)c3ccc(F)cc3)CC2)c([N+](=O)[O-])c1 | -10.8 | -1.3 | i | 36.7 | 100* | -2.0
CC(C)(C)CC(C)(C)NC(=O)Nc1cccc([N+](=O)[O-])c1 | 1.5 | -1.6 | i | 79.8* | i | 2.5
Cc1ccc(C(=O)CCc2ccc(N)cc2)cc1 | 14.4 | 3.9 | i | . | i | 5.3
Cc1cc2oc(=O)cc(Cn3ncc(Cl)c(Cl)c3=O)c2cc1Cl | 9.5 | 1.9 | i | 105.1* | i | -7.9
Cc1ccc(-c2noc(CCC(=O)N3CCN(c4cccc(C(F)(F)F)c4)CC3)n2)cc1 | -21.1 | 1.3 | i | 39.1 | 25* | -6.3
CCOc1ccc(NS(=O)(=O)c2ccc3c(c2)CCN3C(=O)C2CCC2)cc1 | 0.1 | -2.4 | i | 81.9* | i | -2.6
CC(C)N(C(=O)c1nn(C)c2c1CSc1ccccc1-2)C1CCCCC1 | -5.9 | 1.0 | i | . | 25* | -1.1
CC(Oc1cc2oc(=O)c3c(c2cc1Cl)CCC3)C(=O)NCC1CCC(C(=O)O)CC1 (centres undefined) | -15.7 | -0.4 | i | . | i | -4.8
COc1ccc(CCN(C(=O)C(F)(F)F)C(C(=O)NC2CCCC2)c2cccs2)cc1 (centres undefined) | . | 0.2 | i | 79.9* | i | -2.5
Cc1ccc(NC(=O)c2c(Cl)nc3ccccn23)cc1 | -25.4 | 5.2 | -6.09* | 3.5 | i | 7.2
Cc1nn2c(-c3ccccn3)ccnc2c1Cl | 4.5 | -0.1 | i | -8.9 | i | -2.3
O=C(Nc1ccccc1)c1ccc(OC(=O)c2ccccc2)cc1 | -3.6 | 4.3 | i | . | i | -1.7
O=C1C2ON(c3ccccc3)C(c3ccncc3)C2C(=O)N1c1ccc(Br)cc1 (centres undefined) | . | -2.0 | i | -8.8 | i | 2.4
N#Cc1ccc(N=c2ssnc2Cl)cc1 | . | 4.0 | i | 86.4* | i | -1.7
COC(C(=O)Nc1c(F)cccc1F)c1ccccc1 (centres undefined) | 17.7 | 0.0 | i | 6.5 | i | 1.2
O=C(C1CCC(CNS(=O)(=O)c2cccc3nsnc23)CC1)N1CC=C(c2ccccc2)CC1 (centres undefined) | . | 1.7 | i | 72.2* | i | -2.6
O=C(N/N=C/c1ccccc1)c1c(O)c2ccccc2[nH]c1=O | 33.5 | 3.3 | i | 78.3* | i | -0.3
CCCCOc1ccc(/C=C/C(=O)OCC(=O)NC(=O)NCC(C)C)cc1OCC | -1.5 | 0.7 | i | 71.8* | i | -2.8
O=C(NC1CCCCC1)N1CCC(c2nc3ccccc3[nH]2)CC1 | 1.0 | -0.8 | i | 8.6 | i | -1.5
Cc1cc(=O)oc2cc(OCC(=O)N3CCN(C(=O)C4COc5ccccc5O4)CC3)c(Cl)cc12 (centres undefined) | -9.4 | -0.2 | i | . | i | -5.2
CC(C)N1CCc2c(sc(NC(=O)c3cc4cc([N+](=O)[O-])ccc4s3)c2C(N)=O)C1 | 26.1 | 3.3 | i | 77.9* | . | 1.6
